This is an account of results in ChEMBL document CHEMBL1129262, “Peptidyl anthraquinones as potential antineoplastic drugs: synthesis, DNA binding, redox cycling, and biological activity” (J Med Chem, 1996).

Each structure is given as a SMILES string. A value given as a limit tells only on which side of the number the result lay.

For one series, the system named is HeLa. In words: Effective concentration against cell growth of HeLa cell line by 50%. Format: functional. To be noted: Homo sapiens, read-out: ED50. The gist of the method: (§1)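 HeLa and L1210 cells grown in Dulbecco's modified Eagle's medium with 5% fetal calf serum, antibiotics and L-glutamine. Exponentially growing cells were exposed to drug for 1 h at 37 °C. Growth was scored by MTT, after washing and 96 h drug-free culture, or by cell counting after 72 h. Value is the concentration giving 50% growth inhibition.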

Series [1] can be described thus: Exclusion parameter (base pairs). The series is classed as ADME. The essentials:
(§2)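 DNA titrations were run at constant anthraquinone concentration while the DNA/drug ratio was varied, at 25 °C in 10 mM Tris pH 7.0 with 1 mM EDTA and NaCl added to set ionic strength. Binding was followed by fluorescence quenching, or by absorbance at 500–750 nm for non-fluorescent drugs. McGhee–von Hippel analysis gave the intrinsic constant K and the exclusion parameter n.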

For another series, the system named is Nucleic Acid. In words: Intrinsic Binding constant of compound to DNA at pH 7 and 25 Centigrade. The series is classed as functional. As to conditions: Bos taurus. The gist of the method: as §2
The subject of another series is HL-60. In words: Effective concentration against cell growth of HL60 cell line by 50%. Format: functional. As to conditions: Homo sapiens, HL-60, read-out: ED50. The essentials:
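HL60 cells grown in RPMI-1640 with 10% fetal calf serum. Exponentially growing cells were exposed to drug for 1 h at 37 °C. Survival was read either by MTT, after washing and 96 h culture in drug-free medium, or by cell counting after 72 h culture. Value is the drug concentration inhibiting cell growth by 50%.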

The subject of the next series is L1210. In words: Effective concentration against cell growth of L1210 cell line by 50%. The series is classed as functional. As to conditions: Mus musculus, L1210, read-out: ED50. The gist of the method: as §1
Series [2] in a line: Exclusion parameter (base pairs. The series is classed as ADME. The gist of the method:
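Fluorometric titration at 25 °C in 10 mM Tris pH 7.0, 1 mM EDTA, NaCl set to the chosen ionic strength. DNA/drug ratio varied at constant drug concentration by mixing drug-alone and drug-plus-DNA solutions. Nonfluorescent drugs followed spectrophotometrically at 500–750 nm. Data fitted by McGhee–von Hippel to give K and the exclusion parameter n.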

`NCC(=O)NCC(=O)Nc1ccc(NC(=O)CNC(=O)CN)c2c1C(=O)c1ccccc1C2=O`: the EC50 was 2400 nM in the series on HeLa, 2300 nM in the series with HL-60 and 800 nM with L1210. In addition, in series [1], the Exclusion parameter was determined as 2.5. This molecule also registered a K x10e-5 in the series with Nucleic Acid of 2.4 M⁻¹.
With `NCC(=O)NCC(=O)Nc1ccc(N)c2c1C(=O)c1ccccc1C2=O`, the EC50 in the series with HeLa was 2700 nM; in the series with HL-60, 2000 nM; with L1210, 240 nM. This molecule also registered an Exclusion parameter in series [1] of 2.2. Also, the K x10e-5 in the series on Nucleic Acid is 1.7 M⁻¹.
For `N[C@@H](Cc1c[nH]c2ccccc12)C(=O)NCC(=O)Nc1ccc(NC(=O)CNC(=O)[C@@H](N)Cc2c[nH]c3ccccc23)c2c1C(=O)c1ccccc1C2=O`, the EC50 with HL-60 amounted to 30000 nM.
As to `O=C1c2ccccc2C(=O)c2c(NCCNCCO)ccc(NCCNCCO)c21` [AMETANTRONE], the EC50 with HeLa turned out to be 3100 nM; with HL-60, 880 nM; in the series with L1210, 100 nM. The molecule also yielded an Exclusion parameter in series [2] of 2.7. Further, the K x10e-5 with Nucleic Acid worked out at 3.4 M⁻¹.
With `NCCCC[C@H](N)C(=O)NCC(=O)Nc1ccc(NC(=O)CNC(=O)[C@@H](N)CCCCN)c2c1C(=O)c1ccccc1C2=O`, the EC50 in the series with HeLa and in the series on HL-60 was above 100000 nM throughout. In series [1], this molecule returned an Exclusion parameter of 2.3. The molecule also came in with a K x10e-5 in the series with Nucleic Acid of 17.5 M⁻¹.
In the case of `NCC(=O)NCC(=O)NCC(=O)Nc1ccc(NC(=O)CNC(=O)CNC(=O)CN)c2c1C(=O)c1ccccc1C2=O`, the Exclusion parameter in series [1] stood at 2.4. In the series on Nucleic Acid, the K x10e-5 came out at 2.4 M⁻¹.
Turning to `NCC(=O)Nc1ccc(NC(=O)CN)c2c1C(=O)c1ccccc1C2=O`, the EC50 with HeLa was 1600 nM; with HL-60, 1900 nM; with L1210, 900 nM. In addition, in series [1], the Exclusion parameter was found to be 2.3. The K x10e-5 in the series on Nucleic Acid turned out to be 2.2 M⁻¹.
As for `NCC(=O)Nc1ccc(N)c2c1C(=O)c1ccccc1C2=O`, the EC50 turned out to be 2700 nM with HeLa, 2000 nM with HL-60 and 310 nM with L1210. In series [1], this molecule showed an Exclusion parameter of 2.1. The K x10e-5 in the series with Nucleic Acid came to 3.6 M⁻¹.
Turning to `NC(Cc1c[nH]c2ccccc12)C(=O)NCC(=O)Nc1ccc(NC(=O)CNC(=O)C(N)Cc2c[nH]c3ccccc23)c2c1C(=O)c1ccccc1C2=O` (configuration not stated), in the series with HL-60, the EC50 stood at 28000 nM.
As to `NCCCCC(N)C(=O)NCC(=O)Nc1ccc(NC(=O)CNC(=O)C(N)CCCCN)c2c1C(=O)c1ccccc1C2=O` (configuration not stated), the EC50 in the series with HeLa and in the series on HL-60 was above 100000 nM each time. For the same molecule, in series [1], the Exclusion parameter is recorded as 2.4. Moreover, in the series with Nucleic Acid, the K x10e-5 came out at 33 M⁻¹.
